Reference: ChEMBL document CHEMBL1138243, “Design of mechanism-based inhibitors of transthyretin amyloidosis: studies with biphenyl ethers and new structural templates” (J Med Chem, 2007)
Active and inactive are the calls of the source. The rule behind the calls is not given here.

Legend:
Transthyretin [1] = target: T1, Transthyretin (Homo sapiens, UniProt P02766); experiment: Inhibition of transthyretin amyloidosis assessed as fibril formation at 7.2 uM at pH 4.4 relative to control; format: functional; design: scale not given: the % may be the effect or the level left
In short: (§1)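 WT TTR tetramer (7.2 µM) in pH 7 phosphate/KCl/EDTA was preincubated 1 h at 25 °C with inhibitor (7.2 or 21.6 µM; 1:1 or 1:3) in 1% DMSO. It was then diluted with pH 4.4 acetate/KCl/EDTA buffer and held stagnant 72 h at 37 °C. Turbidity was read at 340 nm as % fibril formation versus untreated (100%). Mean of five experiments.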

Transthyretin [2] = target: T1, Transthyretin; experiment: Inhibition of transthyretin amyloidosis assessed as fibril formation at 21.6 uM at pH 4.4 relative to control; format: functional; design: scale not given: the % may be the effect or the level left; in short: as §1
Transthyretin [3] = target: T1, Transthyretin; experiment: Inhibition of transthyretin fibril formation at pH 4.4 at 50 uM; format: functional; design: scale not given: the % may be the effect or the level left
Transthyretin [4] = target: T1, Transthyretin; experiment: Inhibition of transthyretin fibril formation assessed as turbidity at 21.6 uM at pH 4.4 after 3 hrs; format: functional
In short: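 Kinetics run with 7.2 µM TTR plus 21.6 µM inhibitor at pH 4.4, 37 °C. Turbidity at 340 nm was followed for 3 h. Initial fibrillization rate came from the linear slope of A340 versus time. Three experiments in triplicate.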

Transthyretin [5] = target: T1, Transthyretin; experiment: Stabilization of urea-induced transthyretin dissociation at 5.4 uM at pH 7.2 after 1 hr relative to control
Transthyretin [6] = target: T1, Transthyretin; experiment: Inhibition of transthyretin fibril formation at pH 4.4; format: functional
[7] = Cytotoxicity against TTR-induced […] cells assessed as viability at 50 uM after 72 hrs; format: functional; settings: Mus musculus, N2a, read-out: Activity
Neuro2a = experiment: Cytotoxicity against […] cells at 50 uM; format: functional, cell-based; settings: Mus musculus
Transthyretin [8] = target: T1, Transthyretin; experiment: Inhibition of fibril elongation of preformed transthyretin at […] after 72 hrs by turbidity assay; format: functional
Transthyretin [9] = target: T1, Transthyretin; experiment: Stabilization of urea-induced transthyretin dissociation at 5.4 uM at pH 7.2 after […] relative to control
Transthyretin [10] = target: T1, Transthyretin; experiment: Inhibition of transthyretin fibril formation at pH 4.4 at 100 uM; format: functional
In short: (§2)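 Library screen of acid-mediated TTR fibril formation at pH 4.4 with inhibitor at 100 µM. TTR was at 7.2 µM.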

Transthyretin [11] = target: T1, Transthyretin; experiment: Inhibition of transthyretin amyloidosis assessed as fibril formation pH 4.4 at 100 uM; format: functional; in short: as §2
Transthyretin [12] = target: T1, Transthyretin; experiment: Binding affinity to transthyretin at pH 4.4
In short: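 Kd at pH 4.4 measured by fluorescence titration of TTR. Data were fitted to the Adair equation for two binding sites, giving Kd1 and Kd2. Experiments were run in triplicate.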

Compound	Activity (Transthyretin [1])	Activity (Transthyretin [2])	Activity (Transthyretin [3])	inhibition (Transthyretin [4])	Activity (Transthyretin [5])	IC50 (Transthyretin [6])	viability at 50 µM [7]	Activity (Neuro2a)	Activity (Transthyretin [8])	Activity (Transthyretin [9])	inhibition (Transthyretin [10])	percent fibril formation relative to control (Transthyretin [11])	Kd (Transthyretin [12]; read-out: Kd)	Kd (Transthyretin [12])
Oc1cc(Cl)ccc1Oc1ccc(Cl)cc1Cl	75%	66%	41%	62%	47%									
COc1cc(C(=O)O)ccc1Oc1ccccc1			40%			41 µM								
COc1cc(CCl)ccc1Oc1ccc(Cl)cc1Cl	26%	0%	0%	> 80%			86%	Not toxic	Active	< 5%				
Oc1ccccc1-c1nnc(S)o1	21%	0%		> 80%			86%	Not toxic	Active	< 5%	86.2%	13.8%		
COc1cc(C=O)ccc1Oc1ccccc1	12%	0%	0%	> 80%			86%	Not toxic	Active	< 5%				
O=C(O)c1ccc(Oc2ccccc2)c(O)c1	32%	5%	5%	> 80%		3.18 µM	86%	Not toxic	Active	< 5%			0.027 µM	
O=C(O)c1ccc(Oc2ccc(Cl)cc2Cl)c(O)c1	29%	13.3%	0%	> 80%	21%		86%	Not toxic	Active					
O=C(Nc1nnc[nH]1)c1c(Cl)ccc(Cl)c1Cl	11%	3.6%		> 80%			86%	Not toxic	Active	< 5%	88.5%	11.5%		
COc1cc(C(=O)O)ccc1Oc1ccc(Cl)cc1Cl	10%	0%	0%	> 80%			86%	Not toxic	Active	< 5%				
N[C@H](Cc1cc(I)c(Oc2cc(I)c(O)c(I)c2)c(I)c1)C(=O)O	48%	7%		75%	27%									
OCc1ccc(Oc2ccc(Cl)cc2Cl)c(O)c1	12%	2.6%	11.5%	> 80%			86%	Not toxic	Active	< 5%				
O=Cc1ccc(Oc2ccc(Cl)cc2Cl)c(O)c1	0%	0%	0%	> 80%			86%	Not toxic	Active	< 5%				
COc1cc(CCl)ccc1Oc1ccccc1	25%	0%	0%	> 80%			86%	Not toxic	Active	< 5%				Active
